UPR CHOP act = activators of apoptotic arm of unfolded protein response (CHOP). CHO-CHOP luciferase reporter, UPR activation, luminescence; percent of tunicamycin response over DMSO baseline. activation, % at 10 µM. actives 0.34% (n = 330,000);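 active = at 10 µM dose, activation of 40% or more, normalized to positive control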
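System: CHO CHOP reporter cells. Amount: 500 cells per well. Buffer or medium: F12 medium, 10% FBS. Compound dosing: one dose, 10 µM in 0.5% DMSO. Incubation: 6 h compound exposure at 37 °C after overnight seeding. Technique: Steady-Glo luciferase luminescence. Benchmarks: tunicamycin and DMSO controls.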
CHOP inh = blocks CHOP induction under ER stress. CHO-K1 CHOP-promoter luciferase, tunicamycin-induced, 15-18 h. inhibition, % at 10 µM. actives 3.8% (n = 220,000). AID 2732;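 active = compounds that reduced the stress-induced luciferase reporter signal by more than about 70% of percent inhibition, limit read from the data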
XBP1 UPR activ = adaptive UPR (XBP1) activation. CHO-XBP1 luciferase reporter, IRE1-XBP1 UPR activation, luminescence; percent of tunicamycin response, DMSO as zero. activation, % at 20 µM. actives 0.33% (n = 330,000);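 active = versus positive control, 20 µM dose yields 30% or more activation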
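Signal: luciferase luminescence; Assay system: CHO-XBP1 luciferase reporter cells; Amount: one thousand reporter cells per well; Dosing: 20 µM single concentration, DMSO 1%; Benchmarks: high control tunicamycin 10 µg/mL final, low control DMSO vehicle only; Schedule: 6 h compound exposure at 37 °C, 5% CO2; Evaluation: percent activation relative to tunicamycin reference.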
TMEM16A inh = blocks the mouse calcium-activated chloride channel TMEM16A | actives 1.2% (n = 310,000) | HEK293 TMEM16A/YFP iodide influx fluorescence, ionomycin | Q8BHY3 | normalized B-score (activity score, 25-100; higher = stronger inhibition) at 10 µM | AID 588511;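 active = ratio plate-corrected score three or more library SD toward inhibition, starting fluorescence score within five deviations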;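 note: score derived from kinetic fluorescence span divided by baseline fluorescence per well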
Target sequence (Q8BHY3 whole entry, looked up): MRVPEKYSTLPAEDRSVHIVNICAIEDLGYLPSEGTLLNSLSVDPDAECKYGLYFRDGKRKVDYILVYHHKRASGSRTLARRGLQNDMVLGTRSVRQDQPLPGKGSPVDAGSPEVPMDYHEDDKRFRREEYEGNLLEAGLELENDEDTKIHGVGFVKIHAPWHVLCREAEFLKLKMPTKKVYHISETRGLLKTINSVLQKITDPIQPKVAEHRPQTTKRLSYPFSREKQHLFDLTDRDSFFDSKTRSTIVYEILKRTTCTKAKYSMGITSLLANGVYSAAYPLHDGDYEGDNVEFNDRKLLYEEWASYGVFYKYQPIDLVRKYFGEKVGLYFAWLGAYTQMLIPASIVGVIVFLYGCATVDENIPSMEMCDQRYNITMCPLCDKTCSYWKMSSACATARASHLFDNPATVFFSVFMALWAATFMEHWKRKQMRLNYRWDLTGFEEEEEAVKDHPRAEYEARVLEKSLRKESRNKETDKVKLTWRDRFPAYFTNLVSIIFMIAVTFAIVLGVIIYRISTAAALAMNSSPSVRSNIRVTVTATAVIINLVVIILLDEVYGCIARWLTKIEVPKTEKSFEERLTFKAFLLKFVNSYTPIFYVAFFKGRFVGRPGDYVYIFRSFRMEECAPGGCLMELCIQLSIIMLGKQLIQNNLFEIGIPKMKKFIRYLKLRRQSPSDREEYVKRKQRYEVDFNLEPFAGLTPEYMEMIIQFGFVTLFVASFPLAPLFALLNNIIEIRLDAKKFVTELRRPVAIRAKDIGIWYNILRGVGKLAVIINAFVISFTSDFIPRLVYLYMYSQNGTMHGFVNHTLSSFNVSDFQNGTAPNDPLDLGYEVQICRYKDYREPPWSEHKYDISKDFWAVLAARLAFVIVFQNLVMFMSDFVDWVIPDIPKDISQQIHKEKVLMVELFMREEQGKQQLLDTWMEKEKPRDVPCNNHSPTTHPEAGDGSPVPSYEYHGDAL
TMEM16A act = activates or potentiates the mouse TMEM16A chloride channel | HEK293 TMEM16A/YFP-H148Q/I152L, iodide quench fluorescence; hits give low values | Q8BHY3 | AID 623877 | B-score at 10 µM | actives 0.3% (n = 340,000);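 active = fluorescence-ratio B-score plate-corrected deviation score at least 3 library SD below zero, with starting fluorescence score within 5 deviations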;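 note: channel opened by trigger with iodide after compound preincubation; score built on the fluorescence ratio of max minus min over baseline; more negative score means more quench and so TMEM16A activation or potentiation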
Lipid droplet = hepatic lipid droplet formation modulation; inhibition, % at 6.5 µM; AID 1656; AML12 mouse hepatocytes, oleate lipid droplets, BODIPY imaging; actives 0.4% (n = 240,000);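 active = lipid droplet intensity inhibited by at least 50%, with more than 500 cells counted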
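Material – AML12 mouse liver cells · Also added – oleate loading, 100 µM · Compound dosing – 6.5 µM single-point dosing · Times – overnight treatment with compound plus oleate · Measured by – fluorescence imaging, 20x objective, two fields per well · Read-out – percent inhibition of filter-corrected integrated lipid droplet intensity per well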
Large screens that a line does not name were inactive. Hits are enriched below; roughly 4.2% of the tested compounds scored in any of these assays.

CC(=NNC(=O)c1ccncc1)c1cc(Cl)ccc1Cl	none (no result: UPR CHOP act, CHOP inh, XBP1 UPR activ, TMEM16A inh, Lipid droplet)
CCCCn1c(N)c(N(CCC(C)C)C(=O)C2CCCN(C(=O)c3ccc(Cl)cc3)C2)c(=O)[nH]c1=O (centres undefined)	none (no result: CHOP inh, Lipid droplet)
CCCN(c1ccccc1F)S(=O)(=O)c1cc(-c2cc(C)no2)ccc1OC	none (no result: CHOP inh)
c1ccc2c(c1)CCN(c1ncnc3c1[nH]c1ccccc13)C2	CHOP inh 71, TMEM16A inh 100
O=C(O)C1CC=CCC1C(=O)Nc1ccc2c(c1)CCC2 (centres undefined)	none (no result: CHOP inh)
Cc1cc2ncc(-c3ncc(C(F)(F)F)cc3Cl)cn2n1	none
N#Cc1c(NCCCO)nc(-c2ccccc2)c2c1CCCC2	CHOP inh 78 (no result: Lipid droplet)
CCOC(=O)N1CCN(C(=O)CSCC(=O)Nc2nc(-c3ccc(OC)cc3)cs2)CC1	none
CCOc1ccc(C(=S)NC2CCCCC2)cc1OCC	TMEM16A act -6.52 (no result: CHOP inh)
COc1ccc2c(-c3ccccc3)cc(SCC(=O)NC(N)=O)nc2c1	CHOP inh 77
CCN(CC(=O)Nc1ccc(OC)cc1)C(=O)C1CCN(C(=O)c2ccc(Cl)cc2)CC1	none (no result: CHOP inh, TMEM16A inh, Lipid droplet)
Cc1cccc(C)c1NC(=O)CNC(=O)c1ccc2ccccc2n1	none (no result: CHOP inh, TMEM16A inh, Lipid droplet)
COc1ccc(-c2nnc(N3CCC(C)CC3)c3ccccc23)cc1	CHOP inh 85 (no result: Lipid droplet)
CCCCCCC(=O)NNC(=O)c1c(O)c2ccccc2n(CCC)c1=O	CHOP inh 76
C#CCOCCOCCOCCNc1nc(N2CCN(C(=O)CCCCCCCCCCNC(=O)Cn3cc(C[C@@H](C)O)nn3)CC2)nc(N2CCN(C(=O)CCCCCCCCCCNC(=O)[C@H](CCCCN)n3cc(C[C@@H](C)CC)nn3)CC2)n1	none (no result: CHOP inh, Lipid droplet)
CCOC(=O)c1ccc(N2CCOCC2)c(NC(=O)c2ccc3c(c2)OCO3)c1	none (no result: CHOP inh)
CCOC(=O)c1cc2c(ccn2C)n1CC(=O)N(Cc1ccccc1)c1ccc(F)cc1	CHOP inh 70
O=C1c2ccccc2C(Nc2ccc(F)c(Cl)c2)N1Cc1ccco1 (centres undefined)	TMEM16A act -22.4
O=c1[nH]c(SCc2ccccc2Cl)nc2c1cnn2-c1ccccc1	CHOP inh 96
COc1ccc2c(c1)c1ncn(CCN3CCNCC3)c(=O)c1n2C	CHOP inh 74
CCn1c2c(c3cc(Br)ccc31)CCC/C2=N\O	CHOP inh 90
CCCCN(CCCC)S(=O)(=O)c1ccc(NC(=O)Cc2cccs2)cc1	CHOP inh 81.7
COc1cc(C2c3c(-c4cc(Cl)c(C)cc4O)n[nH]c3C(=O)N2Cc2cccnc2)ccc1O (centres undefined)	none (no result: Lipid droplet)
C[C@H](CO)N1C[C@H](C)[C@@H](CN(C)C(=O)NC2CCCCC2)Oc2ccc(NC(=O)Nc3ccc(C(F)(F)F)cc3)cc2C1=O	TMEM16A act -5.02 (no result: CHOP inh, TMEM16A inh, Lipid droplet)
CN(C)C(=O)c1cc(C(=O)c2ccc(C(F)(F)F)cc2)c[nH]1	none (no result: CHOP inh, Lipid droplet)
O=C(CC1S/C(=N/N=C/c2ccco2)NC1=O)Nc1cccc(Cl)c1Cl (centres undefined)	CHOP inh 94
Cn1c(=O)n(C)c2cc(NS(=O)(=O)c3ccc(C(C)(C)C)cc3)ccc21	TMEM16A inh 25
COc1ccc(-n2cc(-c3ccccc3)c3c(N4CCOCC4)ncnc32)cc1	CHOP inh 81
CCOc1cc(/C=N/NC(=O)Cn2nc([N+](=O)[O-])cc2C)cc(Br)c1OCc1ccccc1F	CHOP inh 78.3
O=C(Nc1nnc(-c2ccc3c(c2)CCCC3)o1)C1COc2ccccc2O1 (centres undefined)	TMEM16A inh 25 (no result: Lipid droplet)
CS(=O)(=O)CCSc1ncccc1C(=O)NCc1cccs1	none
Cc1ccc(Cl)cc1N1CCN(C(=O)Cc2csc(Nc3nc(=S)[nH]c4ccccc34)n2)CC1	CHOP inh 83.5
CCCCNC(=S)N(C)/N=C/c1c(F)cccc1F	none
COC(=O)[C@]1(Cc2ccccc2)N[C@H](CN(C)C(=O)Nc2ccc(C(F)(F)F)cc2)[C@@H]2C(=O)N(C)C(=O)[C@@H]21	none (no result: CHOP inh, TMEM16A inh, TMEM16A act, Lipid droplet)
COc1cccc(OCc2cc(C(=O)N3CCNC(=O)C3Cc3ccccc3)no2)c1 (centres undefined)	none (no result: CHOP inh)
Cc1ccccc1OCCCN1C(=O)C(=O)c2cccc(C)c21	CHOP inh 107
CN(CC(=O)Nc1ccccc1Br)C(=O)CCC1CCCC1	none (no result: CHOP inh)
O=C(O)C1(Cc2nc3ccccc3[nH]2)CCCC1	none (no result: CHOP inh)
CCCCc1ccc(NC(=S)NCc2cccs2)cc1	CHOP inh 85, TMEM16A inh 100 (no result: Lipid droplet)
Cc1ccc(C(=O)c2ccc(C(F)(F)F)cc2)cc1	CHOP inh 93 (no result: TMEM16A act)
Cc1onc(-c2c(F)cccc2Cl)c1C(O)c1ccc(F)cc1 (centres undefined)	none
Cn1c(=O)c2c(ncn2CC(=O)NC(C)(C)C)n(C)c1=O	none (no result: Lipid droplet)
CCOC(=O)c1c(NC(=O)C(C)OC(=O)c2ccc(NC(=O)CC#N)cc2)sc2c1CCCC2 (centres undefined)	none (no result: CHOP inh, Lipid droplet)
Cc1ccc(S(=O)(=O)Nc2cc(=O)[nH]c(SCC(=O)Nc3cccc(C)c3)n2)cc1	none
Cc1nc2ccccc2cc1OCc1ccc(Cl)cc1	CHOP inh 83
Cc1nn(-c2ccccc2)c2nc(C(F)(F)F)[nH]c(=O)c12	none
CCOC(=O)c1c(NC(=S)NC(=O)c2ccc(Cn3cc(Cl)cn3)o2)sc2c1CCC(C)C2 (centres undefined)	CHOP inh 77 (no result: Lipid droplet)
COc1cccc(/C=N/Nc2ncnc(Cl)c2N)c1O	none
O=C(Nc1ccccn1)c1ccc(Cl)c(S(=O)(=O)N2CCc3ccccc32)c1	none (no result: CHOP inh, TMEM16A inh, Lipid droplet)
S=C1SCN(Cc2ccccc2)CN1Cc1ccccc1	none (no result: CHOP inh, TMEM16A inh)
N#CCCN(C(=O)COC(=O)c1ccc(S(=O)(=O)Nc2ccccc2)cc1)c1ccccc1	none
N#C/C(=N\Nc1ccc(Cl)cc1)C(=N)N1CCCCC1	none (no result: Lipid droplet)
COc1nccc(C(F)(F)F)c1C(=O)NC(=O)Nc1ccccc1	none
Cc1nc(SCC(=O)c2cc3ccccc3oc2=O)c(C#N)c(-c2ccccc2)c1C(=O)Nc1ccccc1	CHOP inh 95
Cc1ccc(CNC(=O)Cn2cnc3c(NC(=O)OCc4ccccc4)ncnc32)o1	none (no result: CHOP inh, TMEM16A inh, Lipid droplet)
CN(CCCNC(=O)Cn1c(=O)c2cccn2c2ccccc21)Cc1ccccc1	none (no result: CHOP inh)
O=C(NCc1ccco1)C1(S(=O)(=O)c2ccccc2)CC=CC1	none (no result: CHOP inh)
CCCc1cc(-c2[nH]ncc2-c2ccc(C(=O)OCC)o2)c(O)cc1O	none (no result: Lipid droplet)
O=C(Cn1cnc2c(cnn2-c2ccccc2)c1=O)N1CCOCC1	none
O=[N+]([O-])c1cc(CN2CCN(c3cccc(C(F)(F)F)c3)CC2)c2cccnc2c1O	CHOP inh 87
O=C(CN(C1CCCCC1)C1CCCCC1)N1CCc2ccccc2C1	CHOP inh 87
Cn1c(=O)[nH]c(=O)c2c1nc(NCCc1ccccc1)n2CC(O)COc1ccccc1 (centres undefined)	TMEM16A act -51 (no result: Lipid droplet)
CCCCCCC(=O)NNC(=O)c1c(O)c2ccccc2n(CC)c1=O	CHOP inh 93
CC1CN(C(=O)CCc2cc(C(C)(C)C)c(O)c(C(C)(C)C)c2)CC(C)O1 (centres undefined)	none (no result: CHOP inh)
COc1cccc(/C=N/Nc2nccnc2Cl)c1O	CHOP inh 74 (no result: TMEM16A inh)
CCN(CC(=O)Nc1ccc(NC(C)=O)cc1)C(=O)Cc1ccc(S(=O)(=O)N2CCOCC2)s1	none (no result: CHOP inh, Lipid droplet)
CSc1nc2cc3c(cc2n1C(=O)c1ccc(C)cc1)OCCO3	CHOP inh 90 (no result: Lipid droplet)

Compound activity as filed in PubChem.
